For data set [1], the system named is BEAS-2B. As to the kind of experiment: Antiinflammatory activity in human BEAS2B cells assessed as inhibition of IL4-induced eotaxin production after 48 hrs by ELISA treated 2 hrs before IL4 challenge. The data set is classed as functional, cell-based. The essentials:
(§1)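 BEAS-2B cells in RPMI-1640 with 10% FBS at 37 °C, 5% CO2, plated at 5 × 10^5/mL, switched to serum-free RPMI at 80% confluence. Pretreated 2 h with compound (1.0–25.0 μM), then IL-4 (20 ng/mL) alone. Supernatant eotaxin measured by sandwich ELISA after 48 h. Values are the mean of three experiments.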

Data set [2] can be described thus: Cytotoxicity against human BEAS2B cells at 25 uM after 48 hrs by MTT assay in the presence of IL4. The data set is classed as cell-based. The conditions noted are these: beas-2b. An outline of the steps: (§2)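 BEAS-2B viability by MTT after 48 h exposure to compound, with or without IL-4.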
A short description of data set [3]: Antiinflammatory activity in human BEAS2B cells assessed as inhibition of IL4-induced eotaxin production at 25 uM after 48 hrs by ELISA treated 2 hrs before IL4 challenge. In kind it is functional, BEAS-2B. An outline of the steps: as §1
Data set [4] in a line: Cytotoxicity against human BEAS2B cells at 25 uM after 48 hrs by MTT assay. The data set is classed as cell-based. The following applies: beas-2b. An outline of the steps:
as §2

The subject of data set [5] is BEAS-2B. As to the kind of experiment: Antiinflammatory activity in human BEAS2B cells assessed as inhibition of IL4 and TNF-alpha-induced eotaxin production after 48 hrs by ELISA treated 2 hrs before IL4 challenge. The data set is classed as functional, cell-based.
Data set [6] is described as follows: Antiinflammatory activity in human BEAS2B cells assessed as reduction in IL4 and TNF-alpha-induced eotaxin production at 25 uM after 48 hrs by ELISA treated 2 hrs before IL4 challenge (RVb=456.2 pg/ml).

Data on four compounds can be found in ChEMBL document CHEMBL1156215, “Homoisoflavonoid derivatives from the roots of Ophiopogon japonicus and their in vitro anti-inflammation activity” (Bioorg Med Chem Lett, 2010).

Molecules are shown by their SMILES.

Take `COc1ccc(C[C@@H]2COc3c(OC)c(O)c(C)c(O)c3C2=O)c(O)c1O` [OPHIOPOGONANONE G]: the Activity entry in the data set with BEAS-2B [1] is “Dose-dependent effect”; in data set [2] it was “Non-toxic”; in data set [3], 30.8 pg/mL; in data set [4] it was “Non-toxic”.
Consider `Cc1c(O)c2c(c(C=O)c1O[C@@H]1O[C@H](CO)[C@@H](O)[C@H](O)[C@H]1O)OC[C@@H](Cc1ccc3c(c1)OCO3)C2=O` [OPHIOPOGOSIDE A], for which the Activity entry with BEAS-2B [1] was “Dose-dependent effect”; in data set [2] it was “Non-toxic”; in data set [3], 28.5 pg/mL; in data set [4], “Non-toxic”; in the data set on BEAS-2B [5], “Dose-dependent effect”.
For `COc1c(C)c(O[C@@H]2O[C@H](CO)[C@@H](O)[C@H](O)[C@H]2O)c(C=O)c2c1C(=O)[C@H](Cc1ccc3c(c1)OCO3)CO2` [OPHIOPOGOSIDE B], the Activity result in the data set with BEAS-2B [1] is “Dose-dependent effect”; in data set [2] it was “Non-toxic”; in data set [3], 25.5 pg/mL; in data set [4], “Non-toxic”.
For `COc1ccc2ccc(=O)oc2c1CC=C(C)C` [OSTHOLE], the Activity in data set [6] came out at 80.5 pg/mL.
